From ChEMBL document CHEMBL1821590, “Novel dihydropyrimidines and its pyrazole derivatives: synthesis and pharmacological screening” (Eur J Med Chem, 2011)
In brackets after ≈: the same amount, converted by molar mass.

Key:
Type in all cases: functional
[1] = Antioxidant activity assessed as nitric oxide radical scavenging activity after 150 mins
In short: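 10 mM sodium nitroprusside (4 mL), PBS pH 7.4 (1 mL) and sample or ascorbic acid in DMSO (1 mL, 12.5–100 µg/mL), incubated 150 min at 25 °C. Nitrite detected with sulphanilic acid (5 min) then naphthylethylenediamine (30 min, diffused light). Read at […]. Triplicate. % inhibition = [1 − (Vt/Vc)] × 100. IC50 derived from it.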

[2] = Antioxidant activity assessed as hydrogen peroxide scavenging activity after 10 mins
In short: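 H2O2 (20 mM) in PBS pH 7.4. 1 mL of sample or ascorbic acid in methanol (12.5–100 µg/mL) added to 2 mL H2O2 solution. A230 read after 10 min. % inhibition = [1 − (Vt/Vc)] × 100. Triplicate, averaged. IC50 derived from % inhibition across concentrations.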

[3] = Antioxidant activity assessed as inhibition of lipid peroxidation using egg lecithin liposomes incubated for 1 hr
In short: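 Egg lecithin (3 mg/mL, phosphate buffer pH 7.4) sonicated 10 min to form liposomes. Sample or ascorbic acid (12.5–100 µg/mL) added. Peroxidation induced with FeCl3 and L-ascorbic acid, 1 h at 37 °C. Stopped with HCl/TCA/TBA/BHA, boiled 15 min, centrifuged, supernatant read at 532 nm. Triplicate. % inhibition vs control. IC50 derived.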

[4] = Antioxidant activity assessed as potassium ferricyanide ion reducing power after 20 mins
In short: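 Oyaizu method. Samples or ascorbic acid in DMF (12.5–100 µg/mL) mixed with 0.2 M phosphate buffer pH 6.6 and 1% potassium ferricyanide, 20 min at 50 °C. 10% TCA added, centrifuged. Supernatant mixed with water and 0.1% FeCl3, read at 700 nm. % = [(Vt/Vc) − 1] × 100. IC50 derived.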

[5] = Antiinflammatory activity assessed as inhibition of albumin denaturation at 100 ug/ml by UV-visible spectrophotometry
In short: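 Compounds dissolved in minimal DMF, diluted in PBS pH 7.4 (final DMF <2.5%). 1 mL test solution (100 µg/mL) plus 1 mL 1% albumin in PBS, 15 min at 27 ± 1 °C, then heated 10 min at 60 ± 1 °C. After cooling, turbidity read at 660 nm. % inhibition = [(Vt/Vc) − 1] × 100 against a no-drug control. Triplicate, averaged. Diclofenac standard.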

Metaphire posthuma [6] = experiment: Anthelmintic activity against Pheretima posthuma assessed as time taken for complete parasite paralysis at 0.1% w/v
In short: (§1)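 Earthworms (Pheretima posthuma) exposed to test solutions at 0.1, 0.2 and 0.5% w/v; time in minutes to complete paralysis (worms motionless) recorded. Albendazole as standard. Mean of three determinations ± S.D.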

Metaphire posthuma [7] = experiment: Anthelmintic activity against Pheretima posthuma assessed as time taken for complete parasite paralysis at 0.2% w/v; in short: as §1
Metaphire posthuma [8] = experiment: Anthelmintic activity against Pheretima posthuma assessed as time taken for complete parasite paralysis at 0.5% w/v; in short: as §1
Metaphire posthuma [9] = experiment: Anthelmintic activity against Pheretima posthuma assessed as time taken for parasite death at 0.1% w/v
In short: (§2)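 Earthworms (Pheretima posthuma, spelled Perituma posthuma in text) exposed to test compounds at 0.1, 0.2 and 0.5% w/v. Albendazole served as standard, with an untreated control. Paralysis was recorded as the time until worms became motionless, then time to death was recorded, in minutes. Each value is the mean of three determinations with S.D.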

Metaphire posthuma [10] = experiment: Anthelmintic activity against Pheretima posthuma assessed as time taken for parasite death at 0.2% w/v; in short: as §2
Metaphire posthuma [11] = experiment: Anthelmintic activity against Pheretima posthuma assessed as time taken for parasite death at 0.5% w/v; in short: as §2
Escherichia coli [12] = experiment: Antimicrobial activity against Escherichia coli at 25 ug/ml by agar plate diffusion technique; details: read-out: IZ
In short: (§3)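 Agar plate diffusion against E. coli, P. aeruginosa, S. aureus and B. subtilis, with compounds at 25, 50 and 100 µg/mL. Streptomycin as standard.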

Escherichia coli [13] = experiment: Antimicrobial activity against Escherichia coli at 50 ug/ml by agar plate diffusion technique; details: read-out: IZ; in short: as §3
Escherichia coli [14] = experiment: Antimicrobial activity against Escherichia coli at 100 ug/ml by agar plate diffusion technique; details: read-out: IZ; in short: as §3
Pseudomonas aeruginosa [15] = experiment: Antimicrobial activity against Pseudomonas aeruginosa at 25 ug/ml by agar plate diffusion technique; details: read-out: IZ; in short: as §3
Pseudomonas aeruginosa [16] = experiment: Antimicrobial activity against Pseudomonas aeruginosa at 50 ug/ml by agar plate diffusion technique; details: read-out: IZ; in short: as §3
Pseudomonas aeruginosa [17] = experiment: Antimicrobial activity against Pseudomonas aeruginosa at 100 ug/ml by agar plate diffusion technique; details: read-out: IZ; in short: as §3
Bacillus subtilis [18] = experiment: Antimicrobial activity against Bacillus subtilis at 25 ug/ml by agar plate diffusion technique; details: read-out: IZ; in short: as §3
Bacillus subtilis [19] = experiment: Antimicrobial activity against Bacillus subtilis at 50 ug/ml by agar plate diffusion technique; details: read-out: IZ; in short: as §3
Bacillus subtilis [20] = experiment: Antimicrobial activity against Bacillus subtilis at 100 ug/ml by agar plate diffusion technique; details: read-out: IZ; in short: as §3
Staphylococcus aureus [21] = experiment: Antimicrobial activity against Staphylococcus aureus at 25 ug/ml by agar plate diffusion technique; details: read-out: IZ; in short: as §3
Staphylococcus aureus [22] = experiment: Antimicrobial activity against Staphylococcus aureus at 50 ug/ml by agar plate diffusion technique; details: read-out: IZ; in short: as §3
Staphylococcus aureus [23] = experiment: Antimicrobial activity against Staphylococcus aureus at 100 ug/ml by agar plate diffusion technique; details: read-out: IZ; in short: as §3
Candida albicans [24] = experiment: Antimicrobial activity against Candida albicans at 25 ug/ml by paper disc method; details: read-out: IZ
In short: (§4)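 Paper disc method against A. niger and C. albicans, with compounds at 25, 50 and 100 µg/mL. Amphotericin-B as standard.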

Candida albicans [25] = experiment: Antimicrobial activity against Candida albicans at 50 ug/ml by paper disc method; details: read-out: IZ; in short: as §4
Candida albicans [26] = experiment: Antimicrobial activity against Candida albicans at 100 ug/ml by paper disc method; details: read-out: IZ; in short: as §4
Aspergillus niger [27] = experiment: Antimicrobial activity against Aspergillus niger at 25 ug/ml by paper disc method; details: read-out: IZ; in short: as §4
Aspergillus niger [28] = experiment: Antimicrobial activity against Aspergillus niger at 50 ug/ml by paper disc method; details: read-out: IZ; in short: as §4
Aspergillus niger [29] = experiment: Antimicrobial activity against Aspergillus niger at 100 ug/ml by paper disc method; details: read-out: IZ; in short: as §4

| SMILES | IC50 [1] [µg/mL] | IC50 [2] [µg/mL] | IC50 [3] [µg/mL] | IC50 [4] [µg/mL] | inhibition [5] [%] | Time (Metaphire posthuma [6]) [min] | Time (Metaphire posthuma [7]) [min] | Time (Metaphire posthuma [8]) [min] | Time (Metaphire posthuma [9]) [min] | Time (Metaphire posthuma [10]) [min] | Time (Metaphire posthuma [11]) [min] | zone of inhibition at 25 µg/mL (Escherichia coli [12]) [mm] | zone of inhibition at 50 µg/mL (Escherichia coli [13]) [mm] | zone of inhibition at 100 µg/mL (Escherichia coli [14]) [mm] | zone of inhibition at 25 µg/mL (Pseudomonas aeruginosa [15]) [mm] | zone of inhibition at 50 µg/mL (Pseudomonas aeruginosa [16]) [mm] | zone of inhibition at 100 µg/mL (Pseudomonas aeruginosa [17]) [mm] | zone of inhibition at 25 µg/mL (Bacillus subtilis [18]) [mm] | zone of inhibition at 50 µg/mL (Bacillus subtilis [19]) [mm] | zone of inhibition at 100 µg/mL (Bacillus subtilis [20]) [mm] | further results |
| --- | --- | --- | --- | --- | --- | --- | --- | --- | --- | --- | --- | --- | --- | --- | --- | --- | --- | --- | --- | --- | --- |
| CSc1nc(-c2ccccc2Cl)c(C#N)c(=O)n1C | 81 (≈ 278 µM) | 67 (≈ 230 µM) | 72 (≈ 247 µM) | 76 (≈ 260 µM) | 72.2 | 55.29 | 40.27 | 40.61 | 72.39 | 55.8 | 50.24 | 9.64 | 10.2 | 12.4 | 8.52 | 10.4 | 12 | 14.2 | 19.3 | 28.8 | zone of inhibition at 25 µg/mL (Staphylococcus aureus [21]): 9.4 mm; zone of inhibition at 50 µg/mL (Staphylococcus aureus [22]): 12.3 mm; zone of inhibition at 100 µg/mL (Staphylococcus aureus [23]): 16.8 mm; zone of inhibition at 25 µg/mL (Candida albicans [24]): 9.18 mm; zone of inhibition at 50 µg/mL (Candida albicans [25]): 13.8 mm; zone of inhibition at 100 µg/mL (Candida albicans [26]): 20.8 mm; zone of inhibition at 25 µg/mL (Aspergillus niger [27]): 10.6 mm; zone of inhibition at 50 µg/mL (Aspergillus niger [28]): 10.6 mm; zone of inhibition at 100 µg/mL (Aspergillus niger [29]): 17.5 mm |
| CCOC(=O)c1cnn(-c2nc(-c3cccs3)c(C#N)c(=O)n2C)c1N | 98 (≈ 265 µM) | 109 (≈ 294 µM) | 97 (≈ 262 µM) | 79 (≈ 213 µM) | 44.6 | 42.48 | 40.12 | 43.59 | 47.38 | 49.67 | 47.44 | 12.5 | 13.1 | 16.1 | 9.67 | 12.7 | 18.8 | 12.9 | 15.1 | 18.7 | zone of inhibition at 25 µg/mL (Staphylococcus aureus [21]): 11.8 mm; zone of inhibition at 50 µg/mL (Staphylococcus aureus [22]): 12.2 mm; zone of inhibition at 100 µg/mL (Staphylococcus aureus [23]): 16.5 mm; zone of inhibition at 25 µg/mL (Candida albicans [24]): 9.1 mm; zone of inhibition at 50 µg/mL (Candida albicans [25]): 13.8 mm; zone of inhibition at 100 µg/mL (Candida albicans [26]): 21.5 mm; zone of inhibition at 25 µg/mL (Aspergillus niger [27]): 12.1 mm; zone of inhibition at 50 µg/mL (Aspergillus niger [28]): 15.8 mm; zone of inhibition at 100 µg/mL (Aspergillus niger [29]): 22.1 mm |
| COc1cccc(-c2nc(NN)n(C)c(=O)c2C#N)c1OC | 54 (≈ 179 µM) | 36 (≈ 119 µM) | 37 (≈ 123 µM) | 44 (≈ 146 µM) | 24.6 | 55.23 | 55.57 | 51.42 | 71.45 | 70.25 | 67.22 | 7.38 | 7.16 | 8.12 | 6.15 | 8.12 | 9.15 | 9.9 | 12.2 | 16.7 | zone of inhibition at 25 µg/mL (Staphylococcus aureus [21]): 8.72 mm; zone of inhibition at 50 µg/mL (Staphylococcus aureus [22]): 11.2 mm; zone of inhibition at 100 µg/mL (Staphylococcus aureus [23]): 15.8 mm; zone of inhibition at 25 µg/mL (Candida albicans [24]): 10.1 mm; zone of inhibition at 50 µg/mL (Candida albicans [25]): 11 mm; zone of inhibition at 100 µg/mL (Candida albicans [26]): 17.9 mm; zone of inhibition at 25 µg/mL (Aspergillus niger [27]): 8.38 mm; zone of inhibition at 50 µg/mL (Aspergillus niger [28]): 10.3 mm; zone of inhibition at 100 µg/mL (Aspergillus niger [29]): 16.7 mm |
